In ChEMBL document CHEMBL1151747, “Orally bioavailable isothioureas block function of the chemokine receptor CXCR4 in vitro and in vivo” (J Med Chem, 2008):

How the values were obtained:
[1] = target: T1, C-X-C chemokine receptor type 4 (Homo sapiens, UniProt P61073); test: Activity at CXCR4 in human CEM cells assessed as inhibition of CXCL12-induced calcium mobilization; type: functional, cell-based, CCRF-CEM
Outline: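 CEM cells are loaded with 4 µM Fluo-4 for 1 h at 37 °C, washed, then preincubated with antagonist for 2 h. Wells are run in quadruplicate on FLIPR.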

[2] = system: Blood; test: Inhibition of CXCL12-induced actin polymerization in rat whole blood; type: functional, tissue-based
Outline: (§1)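 EDTA whole blood (100 µL) is preincubated with inhibitor diluted in PBS for 10 min at room temperature. CXCL12 (100 nM final) is added for 25 s at ambient temperature. […] Neutrophil F-actin is read by flow cytometry.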

[3] = system: Blood; test: Inhibition of CXCL12-induced actin polymerization in human whole blood; type: functional, tissue-based; outline: as §1
[4] = target: T2, C-C chemokine receptor type 4 (Homo sapiens, UniProt P51679); test: Inhibition of CCR4
T2 sequence (P51679 whole entry): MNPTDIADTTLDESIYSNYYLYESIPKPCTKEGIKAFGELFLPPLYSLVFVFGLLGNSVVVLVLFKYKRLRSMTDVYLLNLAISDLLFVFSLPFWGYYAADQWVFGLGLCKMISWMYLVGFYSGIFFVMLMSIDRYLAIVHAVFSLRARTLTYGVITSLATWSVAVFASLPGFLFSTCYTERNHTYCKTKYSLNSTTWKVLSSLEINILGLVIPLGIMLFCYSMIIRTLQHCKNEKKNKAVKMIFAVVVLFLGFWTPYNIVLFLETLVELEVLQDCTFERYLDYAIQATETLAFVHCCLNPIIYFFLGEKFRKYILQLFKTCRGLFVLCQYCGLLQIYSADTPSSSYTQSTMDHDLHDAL

[5] = Half life in Lewis rat at 10 mg/kg, po; type: ADME, organism-based; set-up: dose 10 mg/kg, route oral; details: in vivo
[6] = target: T1, C-X-C chemokine receptor type 4; test: Displacement of [125I]CXCL12 from CXCR4 in human CEM cells; type: cell-based, CCRF-CEM
Outline: (§2)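 Scintillation proximity assay. Membranes come from CEM cells (human CXCR4) or IR983F cells (rat CXCR4), prepared by homogenization in 20 mM HEPES, 1 mM EDTA pH 7.4 and stored at -80 °C. Nonspecific binding is defined with 400 nM unlabeled CXCL12. Incubation is 2 h at room temperature with shaking, then scintillation counting.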

[7] = Fraction unbound in rat serum; type: ADME, cell-free
[8] = system: Rattus norvegicus; test: Reduction in actin polymerization in Lewis rat blood at 30 mg/kg/day administered through osmotic pump for 5 days relative to control; type: functional; set-up: scale not given: the % may be the effect or the level left
Outline: (§3)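 Lewis rats (n = 3) receive 30 mg/kg·d via osmotic pumps for 5 days. Blood is sampled on day 5 and analyzed ex vivo.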

[9] = target: Cytochrome P450 2C9 (Homo sapiens, UniProt P11712); test: Inhibition of CYP2C9; type: ADME
Chain of Cytochrome P450 2C9 (P11712 whole entry): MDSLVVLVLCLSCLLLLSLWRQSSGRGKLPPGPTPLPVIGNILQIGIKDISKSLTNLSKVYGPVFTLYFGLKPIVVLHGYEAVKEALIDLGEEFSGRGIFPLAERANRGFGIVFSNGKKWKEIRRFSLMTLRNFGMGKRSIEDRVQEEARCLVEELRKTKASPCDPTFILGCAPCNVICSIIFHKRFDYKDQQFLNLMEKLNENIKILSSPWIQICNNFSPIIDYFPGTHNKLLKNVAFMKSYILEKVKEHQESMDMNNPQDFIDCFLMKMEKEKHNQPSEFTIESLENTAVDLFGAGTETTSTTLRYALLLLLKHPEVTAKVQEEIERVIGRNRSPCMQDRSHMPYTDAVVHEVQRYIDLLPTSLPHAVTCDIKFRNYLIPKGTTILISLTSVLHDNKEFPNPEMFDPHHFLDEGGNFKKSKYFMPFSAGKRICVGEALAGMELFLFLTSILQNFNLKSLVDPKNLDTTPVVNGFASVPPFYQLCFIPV

[10] = Solubility in pH 1.0 buffer; type: physicochemical
[11] = Tmax in Lewis rat at 10 mg/kg, po; type: ADME, organism-based; set-up: dose 10 mg/kg, route oral; details: in vivo
[12] = Fraction unbound in human serum; type: ADME, cell-free
[13] = Oral bioavailability in Lewis rat at 10 mg/kg; type: ADME, organism-based; details: in vivo
[14] = target: Cytochrome P450 3A4 (Homo sapiens, UniProt P08684); test: Inhibition of CYP3A4; type: ADME
Chain of Cytochrome P450 3A4 (P08684 whole entry): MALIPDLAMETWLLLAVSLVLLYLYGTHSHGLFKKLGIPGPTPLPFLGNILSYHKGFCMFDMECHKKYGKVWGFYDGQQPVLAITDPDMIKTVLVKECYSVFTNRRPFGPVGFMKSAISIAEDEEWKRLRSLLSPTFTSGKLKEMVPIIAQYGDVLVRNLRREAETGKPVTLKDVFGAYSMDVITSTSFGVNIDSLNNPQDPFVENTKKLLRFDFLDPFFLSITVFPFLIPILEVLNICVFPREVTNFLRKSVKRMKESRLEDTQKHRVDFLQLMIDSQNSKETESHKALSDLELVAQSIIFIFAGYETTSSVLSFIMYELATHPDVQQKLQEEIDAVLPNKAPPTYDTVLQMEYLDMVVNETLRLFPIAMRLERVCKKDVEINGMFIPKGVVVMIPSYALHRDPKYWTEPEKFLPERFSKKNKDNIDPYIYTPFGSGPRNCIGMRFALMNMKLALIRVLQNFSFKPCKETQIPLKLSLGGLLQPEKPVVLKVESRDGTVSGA

[15] = target: C-C chemokine receptor type 5 (Homo sapiens, UniProt P51681); test: Inhibition of CCR5
Chain of C-C chemokine receptor type 5 (P51681 whole entry): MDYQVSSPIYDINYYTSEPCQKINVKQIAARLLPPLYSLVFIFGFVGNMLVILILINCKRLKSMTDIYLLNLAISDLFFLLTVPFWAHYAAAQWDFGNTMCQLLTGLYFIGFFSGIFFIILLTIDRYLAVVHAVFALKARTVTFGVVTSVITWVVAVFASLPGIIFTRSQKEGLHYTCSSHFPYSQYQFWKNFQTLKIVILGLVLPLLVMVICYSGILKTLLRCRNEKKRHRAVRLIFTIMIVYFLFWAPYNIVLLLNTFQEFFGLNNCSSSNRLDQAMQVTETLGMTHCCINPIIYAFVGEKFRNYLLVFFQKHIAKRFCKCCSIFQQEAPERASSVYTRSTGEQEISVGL

[16] = Dissociation constant, pKa of the compound; type: physicochemical
[17] = target: Cytochrome P450 2C19 (Homo sapiens, UniProt P33261); test: Inhibition of CYP2C19; type: ADME
Chain of Cytochrome P450 2C19 (P33261 whole entry): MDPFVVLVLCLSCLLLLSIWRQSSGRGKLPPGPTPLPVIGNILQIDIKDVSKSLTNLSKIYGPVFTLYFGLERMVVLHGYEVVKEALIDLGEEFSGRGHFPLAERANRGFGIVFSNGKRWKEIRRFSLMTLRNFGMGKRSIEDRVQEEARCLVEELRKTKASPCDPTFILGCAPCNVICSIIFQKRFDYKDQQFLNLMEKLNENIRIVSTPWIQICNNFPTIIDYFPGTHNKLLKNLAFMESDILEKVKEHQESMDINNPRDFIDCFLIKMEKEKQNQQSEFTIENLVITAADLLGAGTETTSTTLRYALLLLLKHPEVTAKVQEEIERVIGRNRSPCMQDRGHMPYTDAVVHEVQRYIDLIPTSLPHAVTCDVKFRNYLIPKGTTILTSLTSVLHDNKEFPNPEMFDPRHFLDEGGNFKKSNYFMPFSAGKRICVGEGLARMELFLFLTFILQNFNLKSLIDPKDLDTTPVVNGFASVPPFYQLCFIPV

[18] = target: T3, Cytochrome P450 1A2 (Homo sapiens, UniProt P05177); test: Inhibition of CYP1A2; type: ADME
T3 sequence (P05177 whole entry): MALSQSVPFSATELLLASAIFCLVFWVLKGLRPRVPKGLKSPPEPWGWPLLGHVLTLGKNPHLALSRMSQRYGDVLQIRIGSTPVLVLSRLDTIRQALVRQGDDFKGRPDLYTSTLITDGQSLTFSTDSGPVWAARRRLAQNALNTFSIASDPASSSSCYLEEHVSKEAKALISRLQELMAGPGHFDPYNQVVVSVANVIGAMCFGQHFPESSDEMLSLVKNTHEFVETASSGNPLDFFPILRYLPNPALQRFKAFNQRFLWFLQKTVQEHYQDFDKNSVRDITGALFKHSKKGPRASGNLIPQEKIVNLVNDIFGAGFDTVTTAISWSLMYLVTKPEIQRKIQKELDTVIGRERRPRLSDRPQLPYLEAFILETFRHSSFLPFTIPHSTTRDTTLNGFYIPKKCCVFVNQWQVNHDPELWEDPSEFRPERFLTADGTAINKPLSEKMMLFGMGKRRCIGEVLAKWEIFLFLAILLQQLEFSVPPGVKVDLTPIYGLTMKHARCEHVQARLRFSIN

[19] = Drug level in Lewis rat blood at 30 mg/kg/day administered through osmotic pump for 5 days; type: ADME, organism-based; details: other: administered through osmotic pump, read-out: Drug uptake; outline: as §3
[20] = target: T4, C-C chemokine receptor type 7 (Homo sapiens, UniProt P32248); test: Inhibition of CCR7
T4 sequence (P32248 whole entry): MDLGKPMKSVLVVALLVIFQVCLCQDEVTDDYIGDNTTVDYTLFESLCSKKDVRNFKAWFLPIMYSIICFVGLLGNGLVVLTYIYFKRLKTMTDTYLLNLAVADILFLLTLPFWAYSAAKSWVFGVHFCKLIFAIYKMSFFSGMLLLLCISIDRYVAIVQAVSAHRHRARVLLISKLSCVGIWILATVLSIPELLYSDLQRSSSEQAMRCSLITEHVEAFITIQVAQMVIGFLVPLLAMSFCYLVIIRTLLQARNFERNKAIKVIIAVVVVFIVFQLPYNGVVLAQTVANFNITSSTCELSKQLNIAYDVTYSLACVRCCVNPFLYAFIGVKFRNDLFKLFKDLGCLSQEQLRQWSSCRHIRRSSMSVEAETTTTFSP

[21] = target: C-X-C chemokine receptor type 4 (Rattus norvegicus, UniProt O08565); test: Displacement of [125I]CXCL12 from CXCR4 in rat IR983F cells; type: cell-based; outline: as §2
Chain of C-X-C chemokine receptor type 4 (Rattus norvegicus, UniProt O08565) (O08565 whole entry): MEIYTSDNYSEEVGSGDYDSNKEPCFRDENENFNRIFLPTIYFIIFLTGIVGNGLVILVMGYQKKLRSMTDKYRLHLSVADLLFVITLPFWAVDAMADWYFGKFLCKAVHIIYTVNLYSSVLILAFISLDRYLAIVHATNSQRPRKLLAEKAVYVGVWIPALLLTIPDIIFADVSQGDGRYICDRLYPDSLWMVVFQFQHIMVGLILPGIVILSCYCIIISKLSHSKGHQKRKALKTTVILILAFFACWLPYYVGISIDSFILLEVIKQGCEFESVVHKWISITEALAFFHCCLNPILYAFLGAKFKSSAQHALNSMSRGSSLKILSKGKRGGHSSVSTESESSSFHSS

[22] = Intrinsic clearance in rat liver microsomes; type: ADME, Microsome
Outline: (§4)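 Compound is incubated with human or rat liver microsomes; intrinsic clearance is given in µL min-1 mg-1.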

[23] = Distribution coefficient, log D of the compound; type: physicochemical; details: octanol/water
[24] = target: T5, C-C chemokine receptor type 9 (Homo sapiens, UniProt P51686); test: Inhibition of CCR9
T5 sequence (P51686 whole entry): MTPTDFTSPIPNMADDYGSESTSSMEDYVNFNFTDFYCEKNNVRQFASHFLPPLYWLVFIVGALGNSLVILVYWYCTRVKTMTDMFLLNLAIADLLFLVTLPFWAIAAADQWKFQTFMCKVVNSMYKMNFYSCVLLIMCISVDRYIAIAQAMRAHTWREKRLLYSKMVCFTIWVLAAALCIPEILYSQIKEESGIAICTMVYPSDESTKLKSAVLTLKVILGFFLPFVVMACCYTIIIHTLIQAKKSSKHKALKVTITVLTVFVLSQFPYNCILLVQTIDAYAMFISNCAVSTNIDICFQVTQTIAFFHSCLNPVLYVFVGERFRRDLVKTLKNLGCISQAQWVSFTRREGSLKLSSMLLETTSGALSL

[25] = target: T6, C-X-C chemokine receptor type 2 (Homo sapiens, UniProt P25025); test: Inhibition of CXCR2
T6 sequence (P25025 whole entry): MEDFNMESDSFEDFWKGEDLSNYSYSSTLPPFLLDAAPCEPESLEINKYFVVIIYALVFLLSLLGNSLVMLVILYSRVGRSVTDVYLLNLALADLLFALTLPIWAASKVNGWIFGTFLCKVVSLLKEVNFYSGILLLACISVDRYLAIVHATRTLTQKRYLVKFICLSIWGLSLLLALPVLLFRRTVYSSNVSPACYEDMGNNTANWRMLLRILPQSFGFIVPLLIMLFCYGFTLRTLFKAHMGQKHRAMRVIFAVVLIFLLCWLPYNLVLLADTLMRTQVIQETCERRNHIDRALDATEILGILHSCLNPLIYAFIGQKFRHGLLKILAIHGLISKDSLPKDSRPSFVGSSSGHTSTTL

[26] = Partition coefficient, log P of the compound; type: physicochemical; details: octanol/water
[27] = Intrinsic clearance in human liver microsomes; type: ADME, Microsome; outline: as §4
[28] = system: Human immunodeficiency virus 1; test: Antiviral activity against X4-tropic HIV1 3B assessed as inhibition of viral attachment; type: functional, organism-based; details: Human immunodeficiency virus 1, 3B
[29] = Solubility in pH 6.8 buffer; type: physicochemical

T1 sequence (P61073 whole entry): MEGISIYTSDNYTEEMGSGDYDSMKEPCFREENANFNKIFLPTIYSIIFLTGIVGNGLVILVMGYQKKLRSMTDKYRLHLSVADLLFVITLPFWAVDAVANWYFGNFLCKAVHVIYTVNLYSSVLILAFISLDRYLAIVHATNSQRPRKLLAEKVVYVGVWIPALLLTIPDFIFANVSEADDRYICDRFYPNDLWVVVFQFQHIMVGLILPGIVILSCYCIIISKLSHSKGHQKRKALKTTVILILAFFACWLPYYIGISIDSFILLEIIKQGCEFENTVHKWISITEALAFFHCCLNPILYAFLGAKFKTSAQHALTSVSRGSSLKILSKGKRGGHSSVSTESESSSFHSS

C1=C(CS/C(=N\C2CCCCC2)NC2CCCCC2)N2CCN=C2S1
IC50 [1]: 0.011 µM
IC50 [2]: 0.086 µM
IC50 [3]: 0.032 µM
IC50 [4]: > 3 µM
half-life [5]: 7.2 h
IC50 [6]: 0.048 µM
fraction unbound [7]: 0.54
Activity [8]: >80%
IC50 [9]: > 10 µM
solubility [10]: > 5 mg/mL
Tmax [11]: 0.5 h
fraction unbound [12]: 0.29
bioavailability [13]: 14%
IC50 [14]: 3.86 µM
IC50 [15]: > 3 µM
pKa [16]: 7.7
IC50 [17]: > 10 µM
IC50 [18]: > 10 µM
concentration at 120 h [19]: 1 µM
IC50 [20]: > 3 µM
IC50 [21]: 0.055 µM
microsomal CLint [22]: 411 µL/min/mg
logD [23]: -0.2
IC50 [24]: > 3 µM
IC50 [25]: > 3 µM
logP [26]: 3.5
microsomal CLint [27]: 51 µL/min/mg
IC50 [28]: 0.04 µM
IC90 [28]: 0.72 µM
solubility [29]: > 5 mg/mL
